Reference: ChEMBL document CHEMBL1139503, “Varenicline: an alpha4beta2 nicotinic receptor partial agonist for smoking cessation” (J Med Chem, 2005)
pKi: −log10 of the molar value.

What was measured:
[1] = target: Neuronal acetylcholine receptor; alpha3/beta4 (Homo sapiens, UniProt P30926+P32297); test: Inhibition of [3H]epibatidine binding to nicotinic acetylcholine receptor alpha3-beta4 of human IMR32 cells; type: cell-based, IMR-32
Procedure, shortened: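 Displacement of [3H]-epibatidine from IMR32 cell preparations; N = 3 determinations.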

[2] = target: T1, Neuronal acetylcholine receptor; alpha4/beta2 (Homo sapiens) (UniProt P17787+P43681); test: Percent antagonist activity against 10 uM nicotine at human nicotinic acetylcholine receptor alpha4-beta2 at 10 uM; type: functional
[3] = target: Neuronal acetylcholine receptor; alpha4/beta2 (Rattus norvegicus, UniProt P09483+P12390); test: Inhibition of [3H]nicotine binding to nicotinic acetylcholine receptor alpha4-beta2 of rat cortex
Sequence of Neuronal acetylcholine receptor; alpha4/beta2 (P09483 whole entry): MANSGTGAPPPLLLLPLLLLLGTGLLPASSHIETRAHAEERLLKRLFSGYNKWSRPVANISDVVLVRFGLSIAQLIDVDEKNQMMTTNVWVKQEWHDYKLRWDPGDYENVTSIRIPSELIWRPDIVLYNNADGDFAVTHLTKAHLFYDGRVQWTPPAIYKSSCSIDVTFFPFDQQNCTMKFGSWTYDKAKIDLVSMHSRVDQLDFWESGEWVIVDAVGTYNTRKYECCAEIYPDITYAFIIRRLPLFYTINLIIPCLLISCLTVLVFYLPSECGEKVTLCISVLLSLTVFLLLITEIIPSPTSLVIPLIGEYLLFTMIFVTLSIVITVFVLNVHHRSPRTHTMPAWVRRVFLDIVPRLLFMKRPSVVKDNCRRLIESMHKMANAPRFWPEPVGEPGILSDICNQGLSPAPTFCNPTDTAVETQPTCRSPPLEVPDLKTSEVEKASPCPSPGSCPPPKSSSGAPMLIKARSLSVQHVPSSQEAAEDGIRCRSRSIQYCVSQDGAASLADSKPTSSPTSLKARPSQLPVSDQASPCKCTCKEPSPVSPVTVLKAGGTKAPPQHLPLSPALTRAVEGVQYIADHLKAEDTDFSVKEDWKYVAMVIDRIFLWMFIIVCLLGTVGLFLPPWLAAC
Sequence of Neuronal acetylcholine receptor; alpha4/beta2 (P12390 whole entry): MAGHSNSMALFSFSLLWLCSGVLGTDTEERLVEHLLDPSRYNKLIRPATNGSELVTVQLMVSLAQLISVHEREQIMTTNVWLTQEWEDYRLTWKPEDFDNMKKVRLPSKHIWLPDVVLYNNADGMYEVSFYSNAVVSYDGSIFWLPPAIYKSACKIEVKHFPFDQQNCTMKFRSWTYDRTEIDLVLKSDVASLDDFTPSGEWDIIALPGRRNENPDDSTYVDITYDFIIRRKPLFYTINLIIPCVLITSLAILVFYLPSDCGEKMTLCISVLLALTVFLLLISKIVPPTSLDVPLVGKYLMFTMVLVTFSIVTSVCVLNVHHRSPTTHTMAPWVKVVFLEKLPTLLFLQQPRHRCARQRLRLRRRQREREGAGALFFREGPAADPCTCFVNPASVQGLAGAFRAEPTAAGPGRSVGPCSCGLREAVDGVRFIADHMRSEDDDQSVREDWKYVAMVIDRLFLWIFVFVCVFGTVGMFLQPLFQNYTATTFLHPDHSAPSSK
Procedure, shortened: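 Radioligand displacement in rat cortex tissue; N = 3 determinations.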

[4] = target: T1, Neuronal acetylcholine receptor; alpha4/beta2 (Homo sapiens); test: Percent agonist activity relative to 10 uM (-)-nicotine at human nicotinic acetylcholine receptor alpha4-beta2 at 10 uM; type: functional
Procedure, shortened: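 Electrophysiology in Xenopus oocytes expressing human α4β2 nAChR. Compound applied alone at 10 µM. Current compared with the response to 10 µM (-)-nicotine (chosen over EC50 level to limit desensitization) and expressed as percent; N = 3, SEM ≤10%.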

[5] = target: Neuronal acetylcholine receptor subunit alpha-7 (Rattus norvegicus, UniProt Q05941); test: Inhibition of [125I]alpha-bungarotoxin binding to nicotinic acetylcholine receptor alpha-7 subunit in rat GH4C1 cells; type: cell-based, GH4-C1
Sequence of Neuronal acetylcholine receptor subunit alpha-7 (Q05941 whole entry): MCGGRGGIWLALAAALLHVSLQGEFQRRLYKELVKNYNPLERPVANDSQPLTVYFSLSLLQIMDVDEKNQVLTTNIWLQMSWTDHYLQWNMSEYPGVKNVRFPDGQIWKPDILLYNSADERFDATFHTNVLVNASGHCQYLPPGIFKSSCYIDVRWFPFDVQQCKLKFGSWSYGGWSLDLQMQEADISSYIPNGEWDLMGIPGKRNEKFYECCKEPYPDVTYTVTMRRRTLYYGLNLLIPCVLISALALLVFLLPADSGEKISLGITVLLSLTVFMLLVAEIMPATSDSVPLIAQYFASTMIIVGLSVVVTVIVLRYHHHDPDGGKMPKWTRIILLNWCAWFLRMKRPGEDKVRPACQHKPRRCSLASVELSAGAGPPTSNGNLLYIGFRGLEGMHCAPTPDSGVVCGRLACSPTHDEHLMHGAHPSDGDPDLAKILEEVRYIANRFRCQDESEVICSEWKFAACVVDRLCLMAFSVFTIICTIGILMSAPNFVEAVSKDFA

Acetylcholine receptor = Acetylcholine receptor (Torpedo californica, UniProt P02710+P02712+P02714+P02718); test: Inhibition of [125I]alpha-bungarotoxin binding to nicotinic acetylcholine receptor alpha1 beta gamma delta of electroplax; type: protein-complex assay
Sequence of Acetylcholine receptor (P02710 whole entry): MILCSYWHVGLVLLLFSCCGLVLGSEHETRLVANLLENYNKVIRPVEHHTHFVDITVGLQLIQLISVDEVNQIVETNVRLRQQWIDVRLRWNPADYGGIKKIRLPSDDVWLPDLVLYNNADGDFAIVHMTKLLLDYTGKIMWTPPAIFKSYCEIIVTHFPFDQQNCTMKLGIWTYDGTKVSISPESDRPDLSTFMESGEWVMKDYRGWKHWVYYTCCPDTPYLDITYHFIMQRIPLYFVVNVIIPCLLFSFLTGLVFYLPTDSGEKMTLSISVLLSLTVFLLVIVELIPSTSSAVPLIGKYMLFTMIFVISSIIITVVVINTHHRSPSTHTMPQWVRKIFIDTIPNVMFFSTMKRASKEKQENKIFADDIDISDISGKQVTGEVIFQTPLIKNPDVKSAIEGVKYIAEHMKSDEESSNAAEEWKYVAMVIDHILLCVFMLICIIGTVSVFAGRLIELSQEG
Sequence of Acetylcholine receptor (P02712 whole entry): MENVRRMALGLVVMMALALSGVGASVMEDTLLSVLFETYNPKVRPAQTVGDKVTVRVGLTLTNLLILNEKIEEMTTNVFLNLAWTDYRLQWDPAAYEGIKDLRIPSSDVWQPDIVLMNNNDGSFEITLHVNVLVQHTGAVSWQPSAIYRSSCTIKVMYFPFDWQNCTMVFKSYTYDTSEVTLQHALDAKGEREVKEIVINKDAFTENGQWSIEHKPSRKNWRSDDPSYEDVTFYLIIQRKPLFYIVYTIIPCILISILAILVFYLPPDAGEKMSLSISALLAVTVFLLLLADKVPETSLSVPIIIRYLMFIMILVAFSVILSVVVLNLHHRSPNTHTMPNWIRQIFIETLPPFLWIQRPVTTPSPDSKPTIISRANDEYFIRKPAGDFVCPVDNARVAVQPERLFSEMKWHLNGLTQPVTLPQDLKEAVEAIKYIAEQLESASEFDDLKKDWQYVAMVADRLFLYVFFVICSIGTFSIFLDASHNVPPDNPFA
Sequence of Acetylcholine receptor (P02718 whole entry): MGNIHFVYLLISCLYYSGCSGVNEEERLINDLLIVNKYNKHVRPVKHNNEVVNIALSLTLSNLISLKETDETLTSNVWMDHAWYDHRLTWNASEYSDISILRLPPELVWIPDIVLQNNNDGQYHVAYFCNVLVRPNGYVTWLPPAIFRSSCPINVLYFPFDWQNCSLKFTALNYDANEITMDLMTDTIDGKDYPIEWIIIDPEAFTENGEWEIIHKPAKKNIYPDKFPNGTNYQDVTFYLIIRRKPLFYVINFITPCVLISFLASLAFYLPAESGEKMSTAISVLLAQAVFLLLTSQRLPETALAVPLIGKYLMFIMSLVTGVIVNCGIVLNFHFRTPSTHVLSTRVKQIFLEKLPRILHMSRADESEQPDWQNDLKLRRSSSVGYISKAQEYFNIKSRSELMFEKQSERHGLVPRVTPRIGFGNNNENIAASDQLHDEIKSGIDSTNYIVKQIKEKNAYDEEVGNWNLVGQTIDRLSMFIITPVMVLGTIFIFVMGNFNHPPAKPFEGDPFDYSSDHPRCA
Sequence of Acetylcholine receptor (P02714 whole entry): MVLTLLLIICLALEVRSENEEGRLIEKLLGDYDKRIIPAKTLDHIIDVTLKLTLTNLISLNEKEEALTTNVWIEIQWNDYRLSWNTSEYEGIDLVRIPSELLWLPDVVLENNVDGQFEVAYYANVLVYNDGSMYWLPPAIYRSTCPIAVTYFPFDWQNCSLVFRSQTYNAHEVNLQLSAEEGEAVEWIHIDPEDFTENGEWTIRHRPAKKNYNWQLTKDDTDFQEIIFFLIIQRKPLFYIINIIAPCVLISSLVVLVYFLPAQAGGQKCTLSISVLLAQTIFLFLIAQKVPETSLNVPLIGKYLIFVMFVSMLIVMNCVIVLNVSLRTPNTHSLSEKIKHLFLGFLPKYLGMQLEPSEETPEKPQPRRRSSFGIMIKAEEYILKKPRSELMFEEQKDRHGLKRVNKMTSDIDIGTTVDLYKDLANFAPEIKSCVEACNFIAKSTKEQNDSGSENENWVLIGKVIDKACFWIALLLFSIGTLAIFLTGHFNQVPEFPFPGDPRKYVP
Procedure, shortened: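 Competition binding with [125I]-α-bungarotoxin on electroplax membranes; N = 3 determinations.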

Sequence of Neuronal acetylcholine receptor; alpha3/beta4 (P30926 whole entry): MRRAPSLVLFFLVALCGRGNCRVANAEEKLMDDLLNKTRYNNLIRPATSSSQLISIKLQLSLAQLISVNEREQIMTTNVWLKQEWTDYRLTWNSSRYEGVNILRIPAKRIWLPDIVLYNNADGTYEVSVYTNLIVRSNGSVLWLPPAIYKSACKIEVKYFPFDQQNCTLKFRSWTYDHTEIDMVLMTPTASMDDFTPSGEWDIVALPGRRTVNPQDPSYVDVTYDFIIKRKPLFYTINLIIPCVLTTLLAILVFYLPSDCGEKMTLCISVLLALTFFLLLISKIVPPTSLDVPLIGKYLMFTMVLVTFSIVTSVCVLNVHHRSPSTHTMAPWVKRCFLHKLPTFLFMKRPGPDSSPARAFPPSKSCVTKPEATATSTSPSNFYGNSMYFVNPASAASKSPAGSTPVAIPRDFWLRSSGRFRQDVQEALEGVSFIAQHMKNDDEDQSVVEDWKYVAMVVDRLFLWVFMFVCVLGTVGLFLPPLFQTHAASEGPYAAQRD
Sequence of Neuronal acetylcholine receptor; alpha3/beta4 (P32297 whole entry): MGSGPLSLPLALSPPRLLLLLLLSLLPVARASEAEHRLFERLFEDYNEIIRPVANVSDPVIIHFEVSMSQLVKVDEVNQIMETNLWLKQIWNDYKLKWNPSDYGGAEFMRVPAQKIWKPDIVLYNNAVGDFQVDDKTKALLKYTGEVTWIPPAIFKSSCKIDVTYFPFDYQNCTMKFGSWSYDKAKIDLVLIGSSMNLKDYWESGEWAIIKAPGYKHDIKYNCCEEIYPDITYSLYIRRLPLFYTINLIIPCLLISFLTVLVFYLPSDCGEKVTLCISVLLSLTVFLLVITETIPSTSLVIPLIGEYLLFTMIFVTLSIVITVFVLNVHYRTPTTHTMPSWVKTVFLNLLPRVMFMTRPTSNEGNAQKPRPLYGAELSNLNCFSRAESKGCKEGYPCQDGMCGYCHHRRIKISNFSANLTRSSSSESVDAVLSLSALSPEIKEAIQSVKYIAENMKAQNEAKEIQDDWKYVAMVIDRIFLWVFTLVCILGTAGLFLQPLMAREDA

With c1ccc2c(c1)C1CNCC2C1 the pKi [1] was 5.55, the inhibition [2] was 35% and the pKi [3] was 7.70. For the same compound, the Response [4] was 0%, the pKi [5] was less than 5.30 and the pKi (Acetylcholine receptor) was 6.43.

c1cnc2cc3c(cc2n1)[C@@H]1CNC[C@H]3C1 gave an inhibition [2] of 34%, a pKi [3] of 10.22 and a Response [4] of 68%. The pKi [5] was 6.49 and the pKi (Acetylcholine receptor) was 5.45.

For O=[N+]([O-])c1ccc2c(c1)C1CNCC2C1 (racemic), the pKi [1] was 6.68, the inhibition [2] was 20% and the pKi [3] was 9.12. For the same compound, the Response [4] was 65%, the pKi [5] was 5.13 and the pKi (Acetylcholine receptor) was 6.16.

With O=c1cccc2n1C[C@@H]1CNC[C@H]2C1 (single isomer, unassigned) [CYTISINICLINE] the pKi [1] was 6.08, the inhibition [2] was 30% and the pKi [3] was 9.77. For the same compound, the Response [4] was 56%, the pKi [5] was 5.38 and the pKi (Acetylcholine receptor) was 6.60.

For CN1CCC[C@H]1c1cccnc1 [NICOTINE], the Response [4] was 100% and the pKi (Acetylcholine receptor) was 5.20.
